# ChEMBL document CHEMBL1123757, “Selective thromboxane synthetase inhibitors and antihypertensive agents. New derivatives of 4-hydrazino-5H-pyridazino[4,5-b]indole, 4-hydrazinopyridazino[4,5-a]indole, and related compounds” (J Med Chem, 1987)
# Legend:
# Homo sapiens [1] = species: Homo sapiens; assay: In vitro inhibition of platelet aggregation induced by AA (PRP incubated for 60 minutes at 37 degree C) at 10e-5 M;No significance; format: functional
# Outline: (§1)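 Human venous blood anticoagulated with 3.8% sodium citrate (1:9). PRP from centrifugation at 800 rpm for 10 min at room temperature. Count adjusted with PPP to […]. Compound in saline with 10% ethylene glycol is added to PRP and incubated at 37 °C before the agonist. Agonists: ADP 2×10^-5 M, AA 0.6 mM, PGH2 2.8 μM, adrenaline 0.6 μM. Born absorbance aggregometry; n = 5.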
# Homo sapiens [2] = species: Homo sapiens; assay: In vitro inhibition of platelet aggregation induced by AA (PRP incubated for 60 minutes at 37 degree C) at 5e-6 M;No significance; format: functional; outline: as §1
# Rattus norvegicus [3] = assay: Antihypertensive activity in spontaneously hypertensive rats (SHR) measured by percentage fall in cardiac rhythm (CR) at 25 mg/kg administered intraperitoneally at 24 h; format: functional, Heart; conditions: route intraperitoneal
# Outline: (§2)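 Unanesthetized Okamoto-strain SHR, male and female, 8 weeks old, 300–350 g, systolic pressure ≥190 mmHg, heart rate 400–650 beats/min; five animals per dose. Given ip at 2.5 mL/kg, dissolved or suspended in normal saline or saline with 0.2% (carboxymethyl)cellulose and 1.0% Tween 80. Tail AP and CR recorded by mechanical transduction at set times; reported as percentage fall from control.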
# Homo sapiens [4] = species: Homo sapiens; assay: In vitro inhibition of platelet aggregation induced by DD (PRP incubated for 5 minutes at 37 degree C) at 10e-5 M;No significance; format: functional; outline: as §1
# Rattus norvegicus [5] = assay: Antihypertensive activity in spontaneously hypertensive rats (SHR) measured by percentage fall in arterial pressure (AP) at 25 mg/kg administered intraperitoneally at 5 h;No significance; format: functional, organism-based; design: dose 25 mg/kg; conditions: Artery; outline: as §2
# Rattus norvegicus [6] = assay: Antihypertensive activity in spontaneously hypertensive rats (SHR) measured by percentage fall in arterial pressure (AP) at 25 mg/kg administered intraperitoneally at 3 h;No significance; format: functional, organism-based; design: dose 25 mg/kg; conditions: Artery; outline: as §2
# Rattus norvegicus [7] = assay: Antihypertensive activity in spontaneously hypertensive rats (SHR) measured by percentage fall in cardiac rhythm (CR) at 25 mg/kg administered intraperitoneally at 5 h; format: functional, Heart; conditions: route intraperitoneal
# Outline: (§3)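 Conscious SHR (Okamoto strain), 8 weeks old, male and female, 300–350 g, systolic BP ≥190 mmHg, CR 400–650 beats/min. Given ip or po at 2.5 mL/kg in normal saline or saline with 0.2% (carboxymethyl)cellulose and 1.0% Tween 80. Tail AP and CR recorded by mechanical transduction at 1, 3, 5 and 24 h, five animals per dose. Effect expressed as % fall versus control.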
# Homo sapiens [8] = species: Homo sapiens; assay: In vitro inhibition of platelet aggregation induced by ADP-II (PRP incubated for 5 minutes at 37 degree C) at 10e-5 M; format: functional; outline: as §1
# Rattus norvegicus [9] = assay: Antihypertensive activity in spontaneously hypertensive rats (SHR) measured by percentage fall in arterial pressure (AP) at 25 mg/kg administered intraperitoneally at 24 h;No significance; format: functional, organism-based; design: dose 25 mg/kg; conditions: Artery; outline: as §2
# Homo sapiens [10] = species: Homo sapiens; assay: In vitro inhibition of platelet aggregation induced by ADP-II (PRP incubated for 60 minutes at 37 degree C) at 10e-5 M; format: functional; conditions: 1 h; outline: as §1
# Homo sapiens [11] = species: Homo sapiens; assay: In vitro inhibition of platelet aggregation induced by […] (PRP incubated for 5 minutes at 37 degree C) at 5 e-6 M;No significance; format: functional
# Rattus norvegicus [12] = assay: Antihypertensive activity in spontaneously hypertensive rats (SHR) measured by percentage fall in cardiac rhythm (CR) at 25 mg/kg administered intraperitoneally at 3 h; format: functional, Heart; conditions: route intraperitoneal; outline: as §2
# Homo sapiens [13] = species: Homo sapiens; assay: In vitro inhibition of platelet aggregation induced by […] (PRP incubated for 5 minutes at 37 degree C) at 10e-5 M; No significance; format: functional
# Rattus norvegicus [14] = assay: Antihypertensive activity in spontaneously hypertensive rats (SHR) measured by percentage fall in cardiac rhythm (CR) at 5 mg/kg administered intraperitoneally at 5 h;No significance; format: functional, organism-based; design: dose 5 mg/kg; conditions: Heart; outline: as §3
# Homo sapiens [15] = species: Homo sapiens; assay: In vitro inhibition of platelet aggregation induced by ADP-II (PRP incubated for 5 minutes at 37 degree C) at 10e-5 M; No significance; format: functional; outline: as §1
# Rattus norvegicus [16] = assay: Antihypertensive activity in spontaneously hypertensive rats (SHR) measured by percentage fall in arterial pressure (AP) at 1 mg/kg administered intraperitoneally at 24 h;No significance; format: functional, organism-based; design: dose 1 mg/kg; conditions: Artery; outline: as §2
# Rattus norvegicus [17] = assay: Antihypertensive activity in spontaneously hypertensive rats (SHR) measured by percentage fall in cardiac rhythm (CR) at 5 mg/kg administered intraperitoneally at 24 h;No significance; format: functional, organism-based; design: dose 5 mg/kg; conditions: Heart; outline: as §3
# Rattus norvegicus [18] = assay: Antihypertensive activity in spontaneously hypertensive rats (SHR) measured by percentage fall in arterial pressure (AP) at 1 mg/kg administered intraperitoneally at 3 h;No significance; format: functional, organism-based; design: dose 1 mg/kg; conditions: Artery; outline: as §2
# Rattus norvegicus [19] = assay: Antihypertensive activity in spontaneously hypertensive rats (SHR) measured by percentage fall in cardiac rhythm (CR) at 25 mg/kg administered perorally at 24 h;No significance; format: functional, organism-based; design: dose 25 mg/kg; conditions: Heart; outline: as §3
# Homo sapiens [20] = species: Homo sapiens; assay: In vitro inhibition of platelet aggregation induced by AA (PRP incubated for 60 minutes at 37 degree C) at 10e-5 M; No significance; format: functional; outline: as §1
# Rattus norvegicus [21] = assay: Antihypertensive activity in spontaneously hypertensive rats (SHR) measured by percentage fall in arterial pressure (AP) at 25 mg/kg administered intraperitoneally at 24 h; No significance; format: functional, organism-based; design: dose 25 mg/kg; conditions: Artery; outline: as §2
# Rattus norvegicus [22] = assay: Antihypertensive activity in spontaneously hypertensive rats (SHR) measured by percentage fall in arterial pressure (AP) at 1 mg/kg administered intraperitoneally at 5 h;No significance; format: functional, organism-based; design: dose 1 mg/kg; conditions: Artery; outline: as §2
# Homo sapiens [23] = species: Homo sapiens; assay: No significance in vitro inhibition of platelet aggregation induced by ADP-II (PRP incubated for 60 minutes at 37 degree C) at 10e-5 M;No significance; format: functional; outline: as §1
# Rattus norvegicus [24] = assay: Antihypertensive activity in spontaneously hypertensive rats (SHR) measured by percentage fall in cardiac rhythm (CR) at 25 mg/kg administered perorally at 5 h;No significance; format: functional, organism-based; design: dose 25 mg/kg; conditions: Heart; outline: as §3
# Rattus norvegicus [25] = assay: Percent fall in systolic blood pressure, directly measured on carotid (iv on the jugular vein) of spontaneously after 180 minutes; No significance; format: functional, organism-based; conditions: Artery
# Outline: (§4)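 Anesthetized (sodium pentobarbital, 70 mg/kg) male and female Okamoto SHR, 8 weeks old, 300–350 g. Given iv into the jugular vein in normal saline. Arterial pressure and cardiac rhythm are recorded directly from the carotid by polygraph at set times after dosing. Each is expressed as percent change from the pre-dose control value.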
# Rattus norvegicus [26] = assay: Percent fall in systolic blood pressure, directly measured on carotid (iv on the jugular vein) of spontaneously hypertensive rats at 1 mg/kg after 240 minutes; No significance; format: functional, organism-based; design: dose 1 mg/kg; conditions: Artery; outline: as §4
# Rattus norvegicus [27] = assay: Antihypertensive activity in spontaneously hypertensive rats (SHR) measured by percentage fall in arterial pressure (AP) at 25 mg/kg administered perorally at 24 h;No significance; format: functional, organism-based; design: dose 25 mg/kg; conditions: Artery
# Outline: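 Oral dosing at 2.5 mL/kg to unanesthetized male and female Okamoto-strain SHR (8 weeks old, 300–350 g, systolic pressure ≥190 mmHg, heart rate 400–650 beats/min), five per dose. Vehicle was normal saline or saline with 0.2% (carboxymethyl)cellulose and 1.0% Tween 80. AP measured on the tail by mechanical transduction at set times; expressed as percentage fall from control.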
# Rattus norvegicus [28] = assay: Antihypertensive activity in spontaneously hypertensive rats (SHR) measured by percentage fall in arterial pressure (AP) at 1 mg/kg administered intraperitoneally at 1 h;No significance; format: functional, organism-based; design: dose 1 mg/kg; conditions: Artery; outline: as §2
smiles,measurement,setting,value
Oc1ccc2[nH]c3c(O)nncc3c2c1,inhibition,Homo sapiens [1],No significant values
same,inhibition,Homo sapiens [2],No significant values
same,Decrease in CR,Rattus norvegicus [3],-8%
same,inhibition,Homo sapiens [4],No significant values
same,Decrease in AP,Rattus norvegicus [5],No significant values
same,Decrease in AP,Rattus norvegicus [6],No significant values
same,Decrease in CR,Rattus norvegicus [7],-7%
same,inhibition at 10 µM,Homo sapiens [8],87%
same,Decrease in AP,Rattus norvegicus [9],No significant values
same,inhibition at 10 µM,Homo sapiens [10],100%
same,inhibition,Homo sapiens [11],No significant values
same,Decrease in CR,Rattus norvegicus [12],-11%
NNc1[nH]ncc2c3cc(OCc4ccccc4)ccc3nc1-2,inhibition,Homo sapiens [13],No significant values
same,Decrease in CR,Rattus norvegicus [14],No significant values
same,inhibition,Homo sapiens [15],No significant values
same,Decrease in AP,Rattus norvegicus [16],No significant values
same,Decrease in CR,Rattus norvegicus [17],No significant values
same,Decrease in AP,Rattus norvegicus [18],No significant values
same,Decrease in CR,Rattus norvegicus [19],No significant values
same,inhibition,Homo sapiens [20],No significant values
same,Decrease in AP,Rattus norvegicus [21],No significant values
same,Decrease in AP,Rattus norvegicus [22],No significant values
same,inhibition,Homo sapiens [23],No significant values
same,Decrease in CR,Rattus norvegicus [24],No significant values
NNc1[nH]ncc2c3cc(O)ccc3nc1-2,Decrease in blood pressure,Rattus norvegicus [25],No significant values
same,Decrease in blood pressure,Rattus norvegicus [26],No significant values
same,Decrease in CR,Rattus norvegicus [19],No significant values
same,Decrease in AP,Rattus norvegicus [27],No significant values
same,Decrease in AP,Rattus norvegicus [22],No significant values
same,Decrease in AP,Rattus norvegicus [28],No significant values
